The target of series [1] is T1, GTPase KRas (Homo sapiens, UniProt P01116, G12D). In words: Inhibition of recombinant biotinylated KRAS G12D mutant (unknown origin) assessed as inhibition of SOS-catalyzed nucleotide exchange preincubated for 60 mins followed by addition of human SOS protein and unlabeled GTP and measured after 60 mins by TR-FRET analysis. In short, it runs like this: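 Biotinylated KRAS G12D was treated in EDTA buffer (1 h, RT), then loaded at 90 nM with 900 nM Bodipy-GDP and 15 nM Tb-streptavidin in Mg2+ buffer, HEPES pH 7.5 (6 h, RT). It was used at 1.5 nM assay solution with a 10-point, 3-fold DMSO compound series for 60 min at RT. A solution of 120 nM human SOS plus GTP was added for 60 min. The read-out was TR-FRET at 520/495 nm, normalized to DMSO and saturating-inhibitor controls, with a 4-parameter fit.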

Series [2] is described as follows: Stability in human HeLa cell homogenate assessed as half life by LC-MS/MS analysis. The format is ADME, cell-based. In a few lines:
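HeLa cells suspended at 1 × 10^6 cells/mL, probe-sonicated on ice until homogeneous, stored frozen at –20 °C. Peptides incubated with homogenate (1 × 10^6 cells/mL equivalent); peptide loss over time quantified by LC-MS/MS to derive t1/2.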

Series [3] has as its target T1, GTPase KRas. In words: Inhibition of KRAS in human ASPC1 cells harboring KRAS G12D mutant assessed as inhibition of ERK phosphorylation incubated for 2 hrs by AlphaScreen-based […] assay. It is filed as cell-based. In short, it runs like this:
(§1)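 AsPC-1 cells (KRAS G12D) were seeded at 15 000 cells/well in phenol-red-free RPMI with 10% FBS and 25 mM HEPES, then incubated overnight at 37 °C and 5% CO2. Medium was switched to serum-free before dosing. Cells were given a dose–response titration for 2 or 18 h at 37 °C, washed and lysed with protease inhibitors. Phospho-ERK and total ERK were read by AlphaScreen SureFire multiplex, using the pERK/total ERK ratio. Curves were fit with a 4-parameter logistic.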
(Alpha assays give light when donor and acceptor beads are brought close together.)

In series [4] the target is T1, GTPase KRas. In words: Inhibition of KRAS in human ASPC1 cells harboring KRAS G12D mutant assessed as inhibition of ERK phosphorylation incubated for 18 hrs by AlphaScreen-based […] assay. It is filed as cell-based. In short, it runs like this: as §1
Series [5] deals with HeLa. In words: Cell permeability in human HeLa cells transfected with NanoLuc-HaloTag vector incubated for 4 hrs followed by treated with NanoBret618-azide ligand by NanoClick assay. It is filed as ADME, cell-based.
Series [6] deals with HeLa. In words: Cell permeability in human HeLa cells transfected with NanoLuc-HaloTag vector incubated for 18 hrs followed by treated with NanoBret618-azide ligand by NanoClick assay. It is filed as ADME, cell-based.

Four compounds from ChEMBL document CHEMBL5131563, “Accelerated Identification of Cell Active KRAS Inhibitory Macrocyclic Peptides using Mixture Libraries and Automated Ligand Identification System (ALIS) Technology” (J Med Chem, 2022) can be followed below.

*1 amine or outer side, *2 acyl side, *3 side chain or, on linkers, in order; H or OH if unused. Where a SMILES comes first, the peptide text is derived from it. Bridges are numbered along the chain shown (N, C = ends). [ ]: non-standard residue; d: D form. X1 = O=C([C@@H]1[C@H](c2ccccc2)CCN1[*:1])[*:2]; Pro(3R-Ph) = O=C(O)[C@H]1NCC[C@@H]1c1ccccc1; Bip = N[C@@H](Cc1ccc(-c2ccccc2)cc1)C(=O)O; Lys(N3) = [N-]=[N+]=NCCCC[C@H](N)C(=O)O A value given as a limit tells only on which side of the number the result lay.

Broadly, the IC50 is the concentration at which inhibition is half-maximal. Usually half-life stands for the time in which the quantity being followed falls by half. One may read the EC50 as the concentration giving half of the maximal effect.

T1 sequence (P01116 whole entry G12D): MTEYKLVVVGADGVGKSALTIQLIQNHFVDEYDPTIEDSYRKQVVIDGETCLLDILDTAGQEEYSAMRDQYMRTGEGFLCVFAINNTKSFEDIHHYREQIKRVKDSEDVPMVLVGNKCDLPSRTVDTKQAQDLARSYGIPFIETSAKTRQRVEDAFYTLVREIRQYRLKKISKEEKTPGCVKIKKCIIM

Take `CC[C@H](C)[C@@H]1NC(=O)[C@H](Cc2ccc(-c3ccccc3)cc2)NC(=O)[C@H](CC(C)C)NC(=O)[C@@H]2[C@H](c3ccccc3)CCN2C(=O)[C@@H](NC(=O)[C@H](CCCNC(=N)N)NC(=O)[C@H](CCCNC(=N)N)NC(C)=O)CSSC[C@@H](C(=O)N[C@@H](CCCNC(=N)N)C(=O)N[C@@H](CCCNC(=N)N)C(N)=O)NC(=O)[C@H](C(C)C)NC(=O)[C@@H]2CCCN2C(=O)[C@H](CC(=O)O)NC(=O)[C@H](Cc2ccc(O)cc2)NC(=O)[C@H](CO)NC(=O)[C@H](C)NC1=O` (Ac-RRC[X1]L[Bip]IASYDPVCRR-NH2; disulfide 3-14): the IC50 on GTPase KRas [1] is under 0.001 µM; on GTPase KRas [3] it was 3.8 µM; at GTPase KRas [4], 3.9 µM. Besides, the half-life in series [2] was over 6.2 h.

Regarding `CC(=O)N[C@@H](CCCCN=[N+]=[N-])C(=O)N[C@@H](CCCNC(=N)N)C(=O)N[C@@H](CCCNC(=N)N)C(=O)N[C@H]1CSSC[C@@H](C(=O)N[C@@H](CCCNC(=N)N)C(=O)N[C@@H](CCCNC(=N)N)C(N)=O)NC(=O)[C@H](C(C)C)NC(=O)[C@@H]2CCCN2C(=O)[C@H](CC(=O)O)NC(=O)[C@H](Cc2ccc(O)cc2)NC(=O)[C@H](CO)NC(=O)[C@H](C)NC(=O)[C@H](Cc2ccc(-c3ccccc3)cc2)NC(=O)[C@H](CC(C)C)NC(=O)[C@@H]2[C@@H](c3ccccc3)CCN2C1=O` (Ac-[Lys(N3)]RRC[Pro(3R-Ph)]L[Bip]ASYDPVCRR-NH2; disulfide 4-14), the IC50 was under 0.001 µM on GTPase KRas [1], 6.2 µM at GTPase KRas [3] and 6.8 µM on GTPase KRas [4]. Also, in series [2], the half-life is over 6.2 h. The EC50 in the series with HeLa [5] was 1.49 µM; with HeLa [6] it was 0.148 µM.

With `CC[C@H](C)[C@@H]1NC(=O)[C@H](Cc2ccc(-c3ccccc3)cc2)NC(=O)[C@H](CC(C)C)NC(=O)[C@@H]2[C@H](c3ccccc3)CCN2C(=O)[C@@H](NC(=O)[C@H](CCCNC(=N)N)NC(=O)[C@H](CCCNC(=N)N)NC(=O)[C@H](CCCCN=[N+]=[N-])NC(C)=O)CSSC[C@@H](C(=O)N[C@@H](CCCNC(=N)N)C(=O)N[C@@H](CCCNC(=N)N)C(N)=O)NC(=O)[C@H](C(C)C)NC(=O)[C@@H]2CCCN2C(=O)[C@H](CC(=O)O)NC(=O)[C@H](Cc2ccc(O)cc2)NC(=O)[C@H](CO)NC1=O`, the results for the IC50 at GTPase KRas [1], on GTPase KRas [3] and at GTPase KRas [4] were under 0.001 µM, 2.7 µM and 19 µM, respectively. The half-life in series [2] is over 6.2 h. For the same compound, the figures for the half-maximal effective concentration (EC50) with HeLa [5] and in the series with HeLa [6] were 7.32 µM and 0.199 µM, respectively.

Take `CC[C@H](C)[C@@H]1NC(=O)[C@H](Cc2ccc(-c3ccccc3)cc2)NC(=O)[C@H](CC(C)C)NC(=O)[C@@H]2[C@@H](c3ccccc3)CCN2CC(=O)[C@@H](NC(=O)[C@H](CCCNC(=N)N)NC(=O)[C@H](CCCNC(=N)N)NC(C)=O)CSSC[C@@H](C(=O)N[C@@H](CCCNC(=N)N)C(=O)N[C@@H](CCCNC(=N)N)C(N)=O)NC(=O)[C@H](C(C)C)NC(=O)[C@@H]2CCCN2C(=O)[C@H](CC(=O)O)NC(=O)[C@H](Cc2ccc(O)cc2)NC(=O)[C@H](CO)NC1=O`: the IC50 on GTPase KRas [1] was under 0.001 µM; at GTPase KRas [3], 3.3 µM; on GTPase KRas [4] it was 33 µM. Also, in series [2], the half-life was over 6.2 h.
